Test results reported in ChEMBL document CHEMBL4177540, “Corymbulosins D-H, 2-Hydroxy- and 2-Oxo-clerodane Diterpenes from the Bark of Laetia corymbulosa” (J Nat Prod, 2017).

Key:
Format in all cases: functional, cell-based
A549 = experiment: Antiproliferative activity against human A549 cells incubated for 72 hrs by SRB assay; conditions: A549, 72 h
MDA-MB-231 = experiment: Antiproliferative activity against human MDA-MB-231 cells incubated for 72 hrs by SRB assay; conditions: MDA-MB-231, 72 h
MCF7 = experiment: Antiproliferative activity against human MCF7 cells incubated for 72 hrs by SRB assay; conditions: MCF7, 72 h
Outline: (§1)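 Cells in RPMI-1640 with 2 mM L-glutamine, 25 mM HEPES, 10% FBS, streptomycin and penicillin. Seeded at 4,000−12,000 cells per well, then exposed to compound for 72 h. Fixed with 10% trichloroacetic acid, stained with 0.04% SRB, dye taken up in 10 mM Tris base, absorbance read at 515 nm. IC50 is 50% reduction versus untreated cells, from at least three independent experiments run in duplicate.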

KB = experiment: Antiproliferative activity against human KB cells incubated for 72 hrs by SRB assay
[1] = Antiproliferative activity against human KBVIN cells incubated for 72 hrs by SRB assay; outline: as §1

Row | Structure (SMILES) | IC50 (A549) | IC50 (MDA-MB-231) | IC50 (MCF7) | IC50 (KB) | IC50 [1]
1 | C=CC(=C)CC[C@]1(C)[C@H](C)C[C@H](OC(=O)CCCCCCCCC)[C@@]23C(=CC(=O)C[C@@H]12)[C@@H](OC(C)=O)O[C@H]3OC(C)=O | > 10 µM | > 10 µM | 8.3 µM | 5.9 µM | 9.8 µM
2 | C=CC(=C)CC[C@]1(C)[C@H](C)C[C@H](OC(=O)/C=C\C=C/CCCCC)[C@@]23C(=C[C@@H](O)C[C@@H]12)[C@@H](OC(C)=O)O[C@H]3OC(C)=O | 4.8 µM | 5.1 µM | 5.2 µM | 4.9 µM | 4.8 µM
3 | C=CC(=C)CC[C@]1(C)[C@H](C)C[C@H](OC(=O)CCCCCCCCC)[C@@]23C(=C[C@@H](O)C[C@@H]12)[C@@H](OC(C)=O)O[C@H]3OC(C)=O | 5.3 µM | 5.4 µM | 5.4 µM | 4.5 µM | 4.8 µM
4 | C=CC(=C)CC[C@]1(C)[C@H](C)C[C@H](OC(=O)CCCCCCCCC)[C@@]23C(=C[C@H](O)C[C@@H]12)[C@@H](OC(C)=O)O[C@H]3OC(C)=O | 4.7 µM | 5.2 µM | 5 µM | 5 µM | 4.9 µM

Further lines, with some results ahead:

Row | IC50 (A549) | IC50 (MDA-MB-231) | IC50 (MCF7) | IC50 (KB) | Structure (SMILES) | IC50 [1]
5 | 4.7 µM | 5.1 µM | 4.9 µM | 5 µM | C=CC(=C)CC[C@]1(C)[C@H](C)C[C@H](OC(=O)CCCCCCC)[C@@]23C(=C[C@H](O)C[C@@H]12)[C@@H](OC(C)=O)O[C@H]3OC(C)=O | 4.9 µM
6 | 4.6 µM | 4.8 µM | 4.8 µM | 4.8 µM | C=CC(=C)CC[C@]1(C)[C@H](C)C[C@H](OC(=O)/C=C\C=C/CCCCC)[C@@]23C(=C[C@H](O)C[C@@H]12)[C@@H](OC(C)=O)O[C@H]3OC(C)=O | 4.9 µM
